Measured values of several laboratories.
Each line is one published result; the experiments were not run side by side.
PIK3C2A: Phosphatidylinositol 4-phosphate 3-kinase C2 domain-containing subunit alpha (PIK3C2A, Homo sapiens, UniProt O00443)
TAOK2: Serine/threonine-protein kinase TAO2 (TAOK2, Homo sapiens, UniProt Q9UL54)

| Structure (SMILES) | target | test | system | conditions | quantity | value |
| --- | --- | --- | --- | --- | --- | --- |
| O=C(Nc1cccnn1)N1CCN([C@@H]2CCOc3cc(C(F)(F)F)ccc32)CC1 | Apelin receptor (APLNR, Homo sapiens, UniProt P35414) | ligand displacement |  | 20 µM | inhibition | -1% |
| C#Cc1n[nH]c2c(-c3cn(C(C)c4ccccn4)c(=O)[nH]c3=O)cc(F)cc12 (centres unmarked) | PIK3C2A | enzyme activity, inhibitor |  | 1 µM | inhibition | 8.9% |
| Cn1cc(-c2cc(F)cc(N3CCn4c(cc5c4CCCC5)C3=O)c2CO)cc(Nc2ccc(N3CCN(C4COC4)CC3)cn2)c1=O | PIK3C2A | enzyme activity, inhibitor |  | 0.1 µM | inhibition | -2% |
| CCCCCc1cc(O)c2c(c1)OC(C)(CCC=C(C)C)C=C2 (centres unmarked) | Polyunsaturated fatty acid lipoxygenase ALOX12 (ALOX12, Homo sapiens, UniProt P18054) | enzyme activity in cells, inhibitor | PMNL | 10 µM | remaining activity | 122% |
| Cc1nn(C)cc1-c1nc2c(N3CCN(Cc4ccc(Cl)cc4)CC3)c(Cl)cnc2[nH]1 | Rhodopsin kinase GRK1 (GRK1, Homo sapiens, UniProt Q15835) | binding, competition with immobilised ligand |  | 1 µM | remaining binding | 100% |
| C#Cc1n[nH]c2c(-c3cn([C@@H](C)c4ccccc4)c(=O)[nH]c3=O)cc(F)cc12 | Mitogen-activated protein kinase 14 (MAPK14, Homo sapiens, UniProt Q16539) | enzyme activity, inhibitor |  | 0.1 µM | inhibition | 2.1% |
| COc1cc(Nc2ncc(F)c(Nc3ccc4c(n3)NC(=O)C(C)(C)O4)n2)cc(OC)c1OC | TAOK2 | binding |  | 10 µM | inhibition | 88% |
| COc1ncccc1-c1cnn2ccc(N3CCN(C(=O)OC(C)C)CC3)nc12 | TAOK2 | binding, competition with immobilised ligand |  | 1 µM | remaining binding | 64% |
| CCN(CC)CCCC[C@H](NC(=O)[C@H](CC(C)C)NC(=O)[C@H](C)NC(=O)[C@H](Cc1ccccc1)NC(=O)c1ccc(C(C)(C)C)cc1)C(=O)N[C@@H](CO)C(=O)OC | Nociceptin receptor (OPRL1, Homo sapiens, UniProt P41146) | ligand displacement, radioligand |  | 10 µM | remaining binding | 76.8% |
| Cn1cc(-c2cccc(N3CCc4c(sc5c4CC(C)(C)C5)C3=O)c2CO)cc(Nc2ccncn2)c1=O | PIK3C2A | enzyme activity, inhibitor |  | 1 µM | inhibition | 0% |
| Nc1ncc(-c2nc(N3CCOCC3)nc(N3CCOCC3)n2)c(C(F)F)n1 | cGMP-inhibited 3',5'-cyclic phosphodiesterase 3A (PDE3A, Homo sapiens, UniProt Q14432) | enzyme activity, inhibitor |  | 10 µM | remaining activity | 39.1% |
